The structures appear in SMILES notation.

Test [1] has as its system Rattus norvegicus. Kind of test: Diuretic effect was evaluated in the conscious female rat by natriuretic assay involving metabolic caging at dose 10 mg/kg. Format: functional, Urine. The essentials:
(§1)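 Rats housed singly in metabolic cages 1-2 days beforehand and acclimated to oral gavage with 3 mL/kg tap water; food and water withdrawn 2 h pre-test. Oral saline volume load, 25 mL/kg, then compound by gavage as 1% CMC suspension (1 mL/kg); 1% CMC vehicle control. Six rats per group. 5 h urine collected; volume, Na+, K+ measured. Outliers >2 SD removed; ANOVA, Scheffe F test.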

The subject of test [2] is Rattus norvegicus. Kind of test: Natriuretic effect was evaluated in the conscious female rat by natriuretic assay involving metabolic caging at dose 10 mg/kg. The format is functional. Summed up: as §1
The subject of test [3] is Rattus norvegicus. Briefly: Diuretic effect was evaluated in the conscious female rat by natriuretic assay involving metabolic caging at dose 30 mg/kg. The format is functional, Urine. Summed up: as §1
Test [4] has as its system Rattus norvegicus. Briefly: Kaliuretic effect was evaluated in the conscious female rat by natriuretic assay involving metabolic caging at dose 30 mg/kg. Format: functional. Summed up:
as §1

In test [5] the test system is Rattus norvegicus. Briefly: Natriuretic effect was evaluated in the conscious female rat by natriuretic assay involving metabolic caging at dose 30 mg/kg. The format is functional. The essentials:
as §1

The subject of test [6] is Rattus norvegicus. Kind of test: Natriuretic effect was evaluated in the conscious female rat by natriuretic assay involving metabolic caging at dose 50 mg/kg. The format is functional. The essentials:
as §1

The subject of test [7] is Rattus norvegicus. Briefly: Kaliuretic effect was evaluated in the conscious female rat by natriuretic assay involving metabolic caging at dose 10 mg/kg. The format is functional. The essentials: as §1
Test [8] concerns Rattus norvegicus. Briefly: Kaliuretic effect was evaluated in the conscious female rat by natriuretic assay involving metabolic caging at dose 50 mg/kg. The format is functional. Summed up:
as §1

The subject of test [9] is Rattus norvegicus. Briefly: Diuretic effect was evaluated in the conscious female rat by natriuretic assay involving metabolic caging at dose 50 mg/kg. The format is functional, Urine. Summed up:
as §1

Test [10] deals with Rattus norvegicus. Kind of test: Kaliuretic effect was evaluated in the conscious female rat by natriuretic assay involving metabolic caging at dose 20 mg/kg. The format is functional. Summed up:
as §1

For test [11], the system named is Rattus norvegicus. Briefly: Natriuretic effect was evaluated in the conscious female rat by natriuretic assay involving metabolic caging at dose 20 mg/kg. The format is functional. The essentials:
as §1

Test [12] relates to Rattus norvegicus. Briefly: Diuretic effect was evaluated in the conscious female rat by natriuretic assay involving metabolic caging at dose 20 mg/kg. The format is functional, Urine. The essentials: as §1
The subject of test [13] is Rattus norvegicus. Kind of test: Diuretic effect was evaluated in the conscious female rat by natriuretic assay involving metabolic caging at dose 5 mg/kg. The format is functional, Urine. The essentials: as §1
For test [14], the system named is Rattus norvegicus. Briefly: Kaliuretic effect was evaluated in the conscious female rat by natriuretic assay involving metabolic caging at dose 5 mg/kg. Format: functional. Summed up:
as §1

The test system of test [15] is Rattus norvegicus. Briefly: Natriuretic effect was evaluated in the conscious female rat by natriuretic assay involving metabolic caging at dose 5 mg/kg. Format: functional. Summed up: as §1

`COc1ccc([C@@H]2Sc3ccccc3N(CCO)C[C@@H]2O)cc1`: the Diuretic activity with Rattus norvegicus [1] stood at 1.7 mL/g; with Rattus norvegicus [3], 1.75 mL/g; in the test with Rattus norvegicus [9] it was 1.6 mL/g. Moreover, the figures for the Natriuretic activity in the test on Rattus norvegicus [2], in the test on Rattus norvegicus [5] and with Rattus norvegicus [6] were less than 2 µM/g, less than 1.6 µM/g and less than 1.65 µM/g, respectively. The Kaliuretic activity was less than 0.9 µM/g in the test with Rattus norvegicus [4], less than 1 µM/g with Rattus norvegicus [7] and 0.97 µM/g in the test with Rattus norvegicus [8].

As to `COc1ccc([C@@H]2Sc3ccccc3N(CC(=O)O)C(=O)[C@@H]2OC(C)=O)cc1`, the Kaliuretic activity with Rattus norvegicus [10] was less than 1.08 µM/g; in the test on Rattus norvegicus [4], 1.2 µM/g; in the test on Rattus norvegicus [7], less than 0.9 µM/g; in the test on Rattus norvegicus [8] it was 1.25 µM/g. Moreover, the Natriuretic activity was less than 1.55 µM/g with Rattus norvegicus [11], less than 2 µM/g in the test with Rattus norvegicus [2], less than 2.1 µM/g with Rattus norvegicus [5] and 1.7 µM/g in the test with Rattus norvegicus [6]. The Diuretic activity in the test with Rattus norvegicus [1] was 1.92 mL/g; with Rattus norvegicus [3] it was 2.25 mL/g; in the test on Rattus norvegicus [12], 1.75 mL/g; with Rattus norvegicus [9], 2.1 mL/g.

On to `COc1ccc([C@@H]2Sc3ccccc3N(CCO)C(=O)[C@@H]2O)cc1`, for which the Kaliuretic activity in the test on Rattus norvegicus [10] was less than 1.05 µM/g; in the test with Rattus norvegicus [14], 1 µM/g; in the test on Rattus norvegicus [7] it was 1.1 µM/g; with Rattus norvegicus [8] it was less than 0.8 µM/g. Also, the Natriuretic activity in the test with Rattus norvegicus [11] is less than 1.9 µM/g; in the test with Rattus norvegicus [2], less than 2.5 µM/g; in the test on Rattus norvegicus [6] it was less than 0.9 µM/g; in the test with Rattus norvegicus [15], less than 1.6 µM/g. Moreover, the Diuretic activity in the test on Rattus norvegicus [1] was 2.1 mL/g; in the test on Rattus norvegicus [13], 1.7 mL/g; in the test on Rattus norvegicus [12] it was 1.8 mL/g; with Rattus norvegicus [9] it was 1.6 mL/g.

Take `COc1ccc([C@@H]2Sc3ccccc3N(CC(=O)O)C(=O)[C@@H]2O)cc1`: the Kaliuretic activity turned out to be 1.15 µM/g in the test on Rattus norvegicus [10], 1.07 µM/g with Rattus norvegicus [4], 1.1 µM/g in the test with Rattus norvegicus [7] and 1.23 µM/g in the test on Rattus norvegicus [8]. In addition, the Natriuretic activity with Rattus norvegicus [11] was less than 1.6 µM/g; in the test with Rattus norvegicus [2] it was less than 2 µM/g; in the test with Rattus norvegicus [5], less than 2.1 µM/g; in the test with Rattus norvegicus [6], less than 1.95 µM/g. Moreover, the Diuretic activity in the test on Rattus norvegicus [1] is 2 mL/g; in the test with Rattus norvegicus [3], 2.1 mL/g; in the test with Rattus norvegicus [12] it was 1.7 mL/g; with Rattus norvegicus [9], 1.85 mL/g.

Turning to `CCOC(=O)CN1C(=O)[C@H](O)[C@H](c2ccc(OC)cc2)Sc2ccccc21`, the results for the Diuretic activity with Rattus norvegicus [1], in the test with Rattus norvegicus [3] and in the test with Rattus norvegicus [9] were 1.7 mL/g, 1.5 mL/g and 1.3 mL/g, respectively. In addition, the results for the Natriuretic activity in the test with Rattus norvegicus [2], in the test on Rattus norvegicus [5] and in the test with Rattus norvegicus [6] were less than 2 µM/g, less than 1.6 µM/g and less than 1.25 µM/g, respectively. In addition, the figures for the Kaliuretic activity in the test on Rattus norvegicus [4], with Rattus norvegicus [7] and in the test on Rattus norvegicus [8] were less than 0.75 µM/g, less than 1.1 µM/g and 1 µM/g, respectively.

As to `COc1ccc([C@@H]2Sc3ccccc3N(CCO)C(=O)[C@@H]2OC(C)=O)cc1`, the Kaliuretic activity in the test on Rattus norvegicus [10] is less than 0.67 µM/g; in the test with Rattus norvegicus [7], 0.7 µM/g. Also, the Natriuretic activity is less than 1.35 µM/g in the test on Rattus norvegicus [11] and less than 1.25 µM/g in the test with Rattus norvegicus [2]. Besides, the Diuretic activity was determined as 1.3 mL/g in the test with Rattus norvegicus [1] and 1.28 mL/g in the test with Rattus norvegicus [12].

Regarding `COc1ccc([C@@H]2Sc3ccccc3N(CCOC(C)=O)C(=O)[C@@H]2OC(C)=O)cc1`, the Diuretic activity in the test with Rattus norvegicus [1] and with Rattus norvegicus [9] was 1.3 mL/g throughout. The Natriuretic activity in the test with Rattus norvegicus [2] is less than 1.35 µM/g; in the test with Rattus norvegicus [6], less than 1.55 µM/g. The Kaliuretic activity was less than 0.95 µM/g in the test with Rattus norvegicus [7] and less than 0.7 µM/g in the test with Rattus norvegicus [8].

`COc1ccc([C@@H]2Sc3ccccc3N(CCN(C)C)C(=O)[C@@H]2OC(C)=O)cc1` [DILTIAZEM]: the Kaliuretic activity in the test on Rattus norvegicus [10] is 0.7 µM/g; in the test on Rattus norvegicus [7], less than 0.8 µM/g. Also, the Natriuretic activity in the test with Rattus norvegicus [11] was less than 1.6 µM/g; in the test on Rattus norvegicus [2], less than 1.4 µM/g. In addition, the Diuretic activity in the test with Rattus norvegicus [1] was found to be 1.6 mL/g; in the test with Rattus norvegicus [12], 1.8 mL/g.

For the molecule `NS(=O)(=O)c1cc(C(=O)O)c(NCc2ccco2)cc1Cl` [FUROSEMIDE], the Kaliuretic activity in the test on Rattus norvegicus [10] is less than 1.1 µM/g; in the test on Rattus norvegicus [4], less than 1.6 µM/g. Moreover, the Natriuretic activity in the test with Rattus norvegicus [11] is less than 1.1 µM/g; with Rattus norvegicus [5], less than 2.5 µM/g. Further, the Diuretic activity with Rattus norvegicus [3] stood at 2.6 mL/g; in the test with Rattus norvegicus [12] it was 1.3 mL/g.

The record behind these values is ChEMBL document CHEMBL1129580, “Endogenous natriuretic factors. 5. Synthesis and biological activity of a natriuretic metabolite of diltiazem and its derivatives” (1996).
